The text below walks through data of ChEMBL document CHEMBL1121887, “A new nontricyclic antidepressant agent. Synthesis and activity of N-[trans-2-(dimethylamino)cyclopentyl]-N-(3,4-dichlorophenyl)propanamide and related compounds” (1981).

Type in all cases: functional
The species named for assay [1] is Mus musculus. The experiment in a line: Antidepressant activity using yohimbine potentiation test in mice.
Assay [2] is filed under the species Mus musculus. The experiment in a line: Antidepressant activity using apomorphine potentiation test in mice. An outline of the steps:
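Male CF-1 mice in groups of four got test compound i.p. (50 and 25 mg/kg) in 0.25% aqueous methylcellulose. 1 h later they got apomorphine 10 mg/kg s.c. and were watched 30 min for stereotyped gnawing and licking, each positive. If ≥3 were positive, the test was repeated at 0.3 log lower doses until ≤1 responded. ED50 and 95% CI by Spearman–Karber.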

The species named for assay [3] is Mus musculus. The assay is described as follows: Antidepressant activity using oxotremorine antagonism test in mice.

For `CCC(=O)N(c1ccc(Cl)c(Cl)c1)C1CCCC1N(C)C` (cis isomer) [ECLANAMINE], the ED50 (in general, the dose at which the effect has come halfway, by size or by number of responders) in the assay filed under Mus musculus [1] was 0.9 mg/kg; in the assay filed under Mus musculus [2], more than 50 mg/kg; in the assay filed under Mus musculus [3], 2 mg/kg.

Take `CCC(=O)N(c1ccc(Cl)c(Cl)c1)C1CCCC1N(C)C` (stereo in doubt; 6) [ECLANAMINE]: the ED50 amounted to 0.4 mg/kg in the assay filed under Mus musculus [1], 10 mg/kg in the assay filed under Mus musculus [2] and 0.2 mg/kg in the assay filed under Mus musculus [3].

`CCC(=O)N(c1ccccc1)C1CCCC1N(C)C` (stereo in doubt; 16): the ED50 in the assay listed under Mus musculus [1] is 3 mg/kg; in the assay filed under Mus musculus [2], 0.8 mg/kg; in the assay filed under Mus musculus [3], 2 mg/kg.

As for `CCC(=O)N(c1cccc(C)c1)C1CCCC1N(C)C` (stereo in doubt; 22), the ED50 in the assay filed under Mus musculus [1] (Mus musculus, read-out: ED50) was found to be 3 mg/kg; in the assay listed under Mus musculus [2] (Mus musculus, read-out: ED50) it was 25 mg/kg; in the assay listed under Mus musculus [3] (Mus musculus, read-out: ED50), 1 mg/kg.

On to `CCC(=O)N(c1ccc(C)cc1)C1CCCC1N(C)C` (stereo in doubt; 24), for which the ED50 in the assay listed under Mus musculus [1] stood at 30 mg/kg; in the assay listed under Mus musculus [2], 10 mg/kg; in the assay filed under Mus musculus [3], 10 mg/kg.

As to `CCC(=O)N(c1cccc(C)c1)C1CCCC1N(C)C` (stereo in doubt; 44), the median effective dose (ED50) was found to be 3 mg/kg in the assay listed under Mus musculus [1], 25 mg/kg in the assay filed under Mus musculus [2] and 1 mg/kg in the assay filed under Mus musculus [3].

For `CCC(=O)N(c1ccc(C)cc1)C1CCCC1N(C)C` (stereo in doubt; 45), the 50% effective dose (ED50) worked out at 30 mg/kg in the assay listed under Mus musculus [1] (Mus musculus, read-out: ED50); 10 mg/kg in the assay listed under Mus musculus [2] (Mus musculus, read-out: ED50); 10 mg/kg in the assay filed under Mus musculus [3] (Mus musculus, read-out: ED50).

`CCC(=O)N(c1ccc(OC)cc1)C1CCCC1N(C)C` (stereo in doubt; 47): the ED50 in the assay listed under Mus musculus [1] (Mus musculus, read-out: ED50) was 30 mg/kg; in the assay listed under Mus musculus [2] (Mus musculus, read-out: ED50) it was more than 50 mg/kg; in the assay listed under Mus musculus [3] (Mus musculus, read-out: ED50), 20 mg/kg.

Take `CN(C)CCCN1c2ccccc2CCc2ccccc21.Cl` [IMIPRAMINE HYDROCHLORIDE]: the ED50 was found to be 4 mg/kg in the assay listed under Mus musculus [1] (Mus musculus, read-out: ED50); 1 mg/kg in the assay filed under Mus musculus [2] (Mus musculus, read-out: ED50); 1 mg/kg in the assay filed under Mus musculus [3] (Mus musculus, read-out: ED50).
